The record followed here is ChEMBL document CHEMBL4673248, “Discovery and Characterization of BAY 1214784, an Orally Available Spiroindoline Derivative Acting as a Potent and Selective Antagonist of the Human Gonadotropin-Releasing Hormone Receptor as Proven in a First-In-Human Study in Postmenopausal Women” (J Med Chem, 2020).

For data set [1], the target named is T1, Gonadotropin-releasing hormone receptor (Rattus norvegicus, UniProt P30969).
T1 sequence (P30969 whole entry): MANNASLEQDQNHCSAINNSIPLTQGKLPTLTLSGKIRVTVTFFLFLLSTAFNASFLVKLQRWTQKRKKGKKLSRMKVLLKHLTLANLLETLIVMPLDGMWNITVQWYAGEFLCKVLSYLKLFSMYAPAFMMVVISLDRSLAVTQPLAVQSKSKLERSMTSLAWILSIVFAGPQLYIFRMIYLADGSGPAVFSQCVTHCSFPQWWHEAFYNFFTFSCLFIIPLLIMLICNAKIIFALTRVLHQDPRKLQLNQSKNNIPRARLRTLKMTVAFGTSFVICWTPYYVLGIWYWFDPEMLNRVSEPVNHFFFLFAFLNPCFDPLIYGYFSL
As to the kind of experiment: Antagonist activity at rat GnRH receptor expressed in CHO-K1 cells assessed as inhibition of buserelin-induced response preincubated for 20 mins followed by buserelin addition and measured after 60 mins by TR-FRET assay. The data set is classed as cell-based. The gist of the method:
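Frozen rat-receptor cells: thawed, seeded overnight in serum-containing Ham's F12, Accutase-harvested, resuspended in serum-free medium with IP1-d2, 1 h at 37 °C. 1.0 × 10^4 cells/well, 20 min compound preincubation at rt, then 1× EC80 LHRH or buserelin in HEPES stimulation buffer pH 7.4 for 60 min at 37 °C. Tb-anti-IP1 lysis (1:38), HTRF read 60 min later.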

Data set [2] in a line: Lipophilicity, log D of the compound in pH 7.5 MeCN/H2O solution by reversed-phase HPLC analysis. The data set is classed as physicochemical. The gist of the method: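 Indirect reversed-phase HPLC at pH 7.5, calibrated with n-alkan-2-ones C3–C16. Compounds applied as 0.67 mM DMSO stocks in MeCN/H2O (1:1).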
Data set [3] is described as follows: Aqueous solubility of compound at pH 6.5 incubated for 24 hrs under shaking condition by HPLC-MS/MS analysis. The data set is classed as physicochemical. As to conditions: aqueous solution. The procedure, abridged: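 Compound from 1 mM DMSO solution, pH 6.5 buffer added, shaken 24 h at rt. Filtered, dissolved compound quantified by HPLC-MS/MS.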
The nature of data set [4]: Efflux ratio of apparent permeability across basolateral to apical side over apical to basolateral side in human Caco2 cells at 2 uM measured after 2 hrs by LC-MS/MS analysis. The data set is classed as ADME, cell-based. As to conditions: Caco-2. The gist of the method: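 Caco-2 monolayers grown 15 d, integrity checked by TEER. Compound 2 µM added apical or basolateral in FCS-free HEPES carbonate buffer pH 7.2, incubated 2 h at 37 °C. Both compartments sampled before and after, analysed by LC-MS/MS after MeOH precipitation. Papp computed from receiver peak area, surface area and time. Efflux ratio taken as Papp B–A/Papp A–B.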

Data set [5] in a line: Clearance in Wistar rat at 0.5 mg/kg, iv by LC-MS/MS analysis. The data set is classed as ADME, organism-based. As to conditions: Wistar, in vivo.
Data set [6] in a line: Half life in Wistar rat at 0.5 mg/kg, iv by LC-MS/MS analysis. Type of data set: ADME, organism-based. To be noted: in vivo.
Data set [7] is described as follows: Oral bioavailability in Wistar rat at 2 mg/kg by LC-MS/MS analysis. The data set is classed as ADME, organism-based. To be noted: in vivo.
Data set [8] concerns the target T2, Cytochrome P450 3A4 (Homo sapiens, UniProt P08684). As to the kind of experiment: Irreversible inhibition of CYP3A4 in human liver microsomes using midazolam as substrate. Type of data set: ADME.
A short description of data set [9]: Fraction unbound in human plasma. The data set is classed as ADME, cell-free.
Data set [10] deals with Cannabinoid receptor 1 (Homo sapiens, UniProt P21554). As to the kind of experiment: Inhibition of CB1 receptor (unknown origin).
The nature of data set [11]: Chemical stability of compound at pH 1 to 10 measured up to 24 hrs by UV-HPLC analysis. Type of data set: physicochemical. To be noted: buffer, pH 1, 24 h. The procedure, abridged: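 10 mM DMSO stock diluted in MeCN, then into pH 1, 7 or 10 buffer. Held at 37 °C, HPLC-UV injections at 0, 1, 2 and 24 h. Recovery given as peak area relative to time zero.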
A short description of data set [12]: Clearance in cynomolgus monkey liver microsomes. The data set is classed as ADME, Macaca fascicularis, Microsome.
Data set [13] is described as follows: Maximum oral bioavailability in human hepatocytes. The data set is classed as ADME, Hepatocyte. As to conditions: read-out: Fmax.
Data set [14] can be described thus: Maximum oral bioavailability in cynomolgus monkey hepatocytes. To be noted: read-out: Fmax. The data set is classed as ADME, Macaca fascicularis, Hepatocyte.
The target of data set [15] is T3, Cytochrome P450 2C8 (Homo sapiens, UniProt P10632).
T3 sequence (P10632 whole entry): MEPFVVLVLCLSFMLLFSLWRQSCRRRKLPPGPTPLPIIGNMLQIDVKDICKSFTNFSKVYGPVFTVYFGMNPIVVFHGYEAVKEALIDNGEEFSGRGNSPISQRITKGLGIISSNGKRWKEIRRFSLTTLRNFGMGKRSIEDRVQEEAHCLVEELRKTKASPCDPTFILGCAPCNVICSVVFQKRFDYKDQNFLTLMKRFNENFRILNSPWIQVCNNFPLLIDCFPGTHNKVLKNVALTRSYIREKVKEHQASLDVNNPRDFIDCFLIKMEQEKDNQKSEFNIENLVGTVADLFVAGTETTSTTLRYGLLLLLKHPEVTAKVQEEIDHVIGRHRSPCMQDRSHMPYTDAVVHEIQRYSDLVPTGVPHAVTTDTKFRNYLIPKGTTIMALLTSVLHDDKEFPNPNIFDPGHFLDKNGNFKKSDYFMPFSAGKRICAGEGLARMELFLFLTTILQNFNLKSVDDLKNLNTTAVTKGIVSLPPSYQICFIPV
Briefly: Inhibition of CYP2C8 in human liver microsomes using amodiaquine as substrate by LC-MS/MS analysis. Type of data set: ADME.

For data set [16], the target named is Cytochrome P450 2C9 (Homo sapiens, UniProt P11712). As to the kind of experiment: Inhibition of CYP2C9 in human liver microsomes using diclofenac as substrate by LC-MS/MS analysis. Type of data set: ADME.
The target of data set [17] is T2, Cytochrome P450 3A4. Briefly: Inhibition of CYP3A4 in human liver microsomes using […] as substrate by LC-MS/MS analysis. Type of data set: ADME.
The target in data set [18] is T4, Gonadotropin-releasing hormone receptor (Homo sapiens, UniProt P30968).
T4 sequence (P30968 whole entry): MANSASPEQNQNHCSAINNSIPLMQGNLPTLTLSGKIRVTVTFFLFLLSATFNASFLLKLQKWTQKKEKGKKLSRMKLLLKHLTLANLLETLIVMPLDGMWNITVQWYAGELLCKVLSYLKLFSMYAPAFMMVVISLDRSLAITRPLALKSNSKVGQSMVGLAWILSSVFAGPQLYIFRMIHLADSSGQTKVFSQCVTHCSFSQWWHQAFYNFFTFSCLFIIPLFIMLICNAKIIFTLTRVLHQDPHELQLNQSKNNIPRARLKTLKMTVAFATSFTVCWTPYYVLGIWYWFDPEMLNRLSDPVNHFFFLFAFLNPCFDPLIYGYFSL
Briefly: Inhibition of Tag-lite green-labeled agonist binding to terbium fluorophore-labeled human N-terminal SNAP-tag GnRh receptor expressed in HEK293 cells assessed as equilibrium dissociation constant by TR-FRET assay. The data set is classed as cell-based.

Data set [19] has as its system Cynomolgus monkey. As to the kind of experiment: Suppression of orchiectomy-induced increase in plasma luteinizing hormone level in cynomolgus monkey at 20 mg/kg, po measured up to 24 hrs by RIA. As to conditions: time hrs <=24. Type of data set: functional, Macaca fascicularis. The procedure, abridged:
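Orchiectomized cynomolgus monkeys given a single oral dose of 20 mg/kg. Plasma LH suppression expressed relative to baseline levels.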

Data set [20] relates to Homo sapiens. Briefly: Suppression of plasma luteinizing hormone level in postmenopausal woman at 300 mg, po administered as single dose using SMEDDS formulation by ECLIA relative to control. Type of data set: functional.

Converted amounts (≈) assume the structure as drawn.

T2 sequence (P08684 whole entry): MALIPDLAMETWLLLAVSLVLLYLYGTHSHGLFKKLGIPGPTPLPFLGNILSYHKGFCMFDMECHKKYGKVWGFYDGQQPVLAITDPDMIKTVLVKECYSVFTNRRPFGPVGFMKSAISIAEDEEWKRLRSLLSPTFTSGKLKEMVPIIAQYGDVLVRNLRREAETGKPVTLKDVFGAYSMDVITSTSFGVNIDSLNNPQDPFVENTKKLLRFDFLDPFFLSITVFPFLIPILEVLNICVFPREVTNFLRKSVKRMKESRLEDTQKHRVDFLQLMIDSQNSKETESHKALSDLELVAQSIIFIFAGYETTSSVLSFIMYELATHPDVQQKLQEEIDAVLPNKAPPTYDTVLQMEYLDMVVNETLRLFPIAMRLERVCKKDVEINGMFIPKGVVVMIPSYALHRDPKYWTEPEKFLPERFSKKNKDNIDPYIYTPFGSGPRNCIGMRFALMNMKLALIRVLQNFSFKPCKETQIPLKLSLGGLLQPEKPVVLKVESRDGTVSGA
Chain of Cannabinoid receptor 1 (P21554 whole entry): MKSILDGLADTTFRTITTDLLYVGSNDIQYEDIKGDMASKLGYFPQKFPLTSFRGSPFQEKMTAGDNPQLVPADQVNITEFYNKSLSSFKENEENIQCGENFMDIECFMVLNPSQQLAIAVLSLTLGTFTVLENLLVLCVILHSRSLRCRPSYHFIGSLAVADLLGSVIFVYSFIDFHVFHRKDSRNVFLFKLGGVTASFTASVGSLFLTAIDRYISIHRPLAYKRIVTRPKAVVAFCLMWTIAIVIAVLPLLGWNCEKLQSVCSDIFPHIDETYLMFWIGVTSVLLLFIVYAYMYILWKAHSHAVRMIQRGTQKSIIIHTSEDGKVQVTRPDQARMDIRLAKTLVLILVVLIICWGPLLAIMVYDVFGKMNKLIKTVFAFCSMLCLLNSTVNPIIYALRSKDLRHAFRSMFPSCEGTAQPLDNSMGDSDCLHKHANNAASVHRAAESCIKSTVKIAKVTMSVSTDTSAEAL
Chain of Cytochrome P450 2C9 (P11712 whole entry): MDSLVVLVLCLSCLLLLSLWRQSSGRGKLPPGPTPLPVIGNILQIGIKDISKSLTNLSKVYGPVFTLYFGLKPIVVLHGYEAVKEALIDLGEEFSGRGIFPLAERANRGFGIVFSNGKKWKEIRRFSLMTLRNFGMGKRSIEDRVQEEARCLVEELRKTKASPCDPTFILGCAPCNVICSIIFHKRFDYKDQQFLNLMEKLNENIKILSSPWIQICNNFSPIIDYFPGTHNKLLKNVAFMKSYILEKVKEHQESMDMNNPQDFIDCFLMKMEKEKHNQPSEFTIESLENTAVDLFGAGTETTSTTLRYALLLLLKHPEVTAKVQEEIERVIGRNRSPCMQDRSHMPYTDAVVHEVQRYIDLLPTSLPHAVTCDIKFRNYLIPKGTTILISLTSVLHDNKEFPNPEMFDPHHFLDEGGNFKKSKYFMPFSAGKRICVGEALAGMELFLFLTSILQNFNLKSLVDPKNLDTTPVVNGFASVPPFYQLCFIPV

As to `O=C(NCc1ncc(C(F)(F)F)cc1Cl)c1ccc2c(c1)C1(CCS(=O)(=O)CC1)[C@H](C1CC1)N2S(=O)(=O)c1ccc(F)cc1` [BAY-784], the IC50 in data set [1] is 24 nM; in [8] it was over 10000 nM; in data set [10], 3400 nM; in [15], 1000 nM; in [16] it was over 10000 nM; in [17], over 10000 nM. For the same compound, the chromatographic logD in [2] amounted to 3.6. In [3], this compound came in with a solubility at 24 h of 7.1 µg/mL (≈ 10.6 µM). Further, in data set [4], the efflux ratio at 2 h, 2 µM stood at 10. Moreover, the clearance in data set [5] is 9 mL/min/kg. The half-life in data set [6] was 16 h. The bioavailability in data set [7] was found to be 48%. The compound also had a fraction unbound in data set [9] of 0.014. Besides, in data set [11], the Stabilty result is recorded as “Stable”. For the same compound, in [12], the CLH amounted to 8.17 mL/min/kg. Moreover, the Fh in [13] worked out at 93%; in [14] it was 72%. Further, the Kd in [18] is 5.52 nM. Further, the Activity result in data set [19] is listed as “<=60%”; in data set [20], 49%.
